Measurements gathered from unrelated publications.
Each line is one published result; the experiments were not run side by side.
Target: cAMP-dependent protein kinase catalytic subunit PRKX (PRKX, Homo sapiens, UniProt P51817)
One construct used (P51817 1-358): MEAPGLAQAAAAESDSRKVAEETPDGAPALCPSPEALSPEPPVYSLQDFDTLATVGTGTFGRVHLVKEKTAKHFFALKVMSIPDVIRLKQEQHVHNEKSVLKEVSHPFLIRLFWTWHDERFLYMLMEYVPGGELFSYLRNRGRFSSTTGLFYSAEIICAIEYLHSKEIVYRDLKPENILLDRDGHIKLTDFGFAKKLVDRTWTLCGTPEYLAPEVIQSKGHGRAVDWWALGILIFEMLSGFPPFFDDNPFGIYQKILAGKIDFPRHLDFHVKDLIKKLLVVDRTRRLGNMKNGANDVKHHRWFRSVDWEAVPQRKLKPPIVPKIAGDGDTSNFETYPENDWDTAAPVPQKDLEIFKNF

For `O=C(Nc1cnn(-c2csc(C(=O)NC3COC3)c2)c1)Nc1c(F)cccc1Cl`, the remaining activity was 91.5% (enzyme activity; inhibitor; 5 µM).
The remaining activity of `O=c1cc(-c2cccc3c2Sc2ccccc2S3)oc(N2CCOCC2)c1` is reported as 113% (enzyme activity; inhibitor; 0.5 µM).
`CC/C(=N\NC(=O)NCc1cccc(O)c1)c1ccc(O)c(C)c1O` gave an inhibition of 81.9% (enzyme activity; inhibitor; 0.1 µM).
The inhibition of `Cn1cnc(Br)c1C1=CN(c2ncnc3[nH]cnc23)CCS1` is reported as 17.6% (enzyme activity; inhibitor; radiometric; 50 nM).
`CCN(CC)CCNC(=O)c1c(C)[nH]c(/C=C2\C(=O)Nc3ccc(F)cc32)c1C` gave an inhibition of 1% (enzyme activity; inhibitor; 0.3 µM).
With `CC(C)(C)c1nc(-c2cccc(NS(=O)(=O)c3c(F)cccc3F)c2F)c(-c2ccnc(N)n2)s1` the remaining activity was 77% (enzyme activity; inhibitor; radiometric; 1 µM).
`Cc1ccc(NC(=O)c2ccc(C)c(C(F)(F)F)c2)cc1C#Cc1nn(C2CCC(O)CC2)c2ncnc(N)c12` (centres unmarked) has a remaining signal of 105% (cell-free assay; 10 µM).
With `N#Cc1ccc(Nc2ccc3[nH]c(=O)[nH]c3c2)c(Cl)c1` the remaining binding was 100% (cell-free assay; competition with immobilised ligand; 1 µM).
`CCCOc1ccc(OC)c(F)c1C(=O)c1ccc(C(=O)N[C@@H]2CNC[C@H]2NC(=O)c2ccc3[nH]ncc3c2)cc1` has a remaining activity of 16% (enzyme activity; inhibitor; 50 nM).
For `Cc1ccc(C(=O)NCc2ccsc2)cc1C#Cc1cn(C(C)C)c2ncnc(N)c12`, the activity vs control was 110% (enzyme activity; inhibitor; 1 µM).
For `CNC(=O)c1cc(Oc2ccc(NC(=O)Nc3ccc(Cl)c(C(F)(F)F)c3)cc2)ccn1`, the inhibition was 48% (enzyme activity; inhibitor; 10 µM).
With `Cc1ccc(C(=O)Nc2ccc(CN3CCN(C)CC3)c(C(F)(F)F)c2)cc1C#Cc1cnc2cccnn12` the remaining activity was 77% (enzyme activity; 23.5 nM).
With `CCS(=O)(=O)c1cc2cc(C[C@@](O)(CC(C)(C)c3ccc(F)cc3C(N)=O)C(F)(F)F)[nH]c2cn1` the remaining binding was 77% (cell-free assay; competition with immobilised ligand; 1 µM).
`Nc1ncnc2occ(-c3ccc(NC(=O)Nc4cc(C(F)(F)F)ccc4F)cc3)c12` has a remaining signal of 74% (cell-free assay; inhibitor; 20 µM).
With `CO[C@@H](C)c1c(Nc2ccc([C@H](N(C)C(=O)C3CCS(=O)(=O)CC3)C(F)(F)F)cc2)cnc2cc(Cl)nn12` the remaining binding was 88% (cell-free assay; competition with immobilised ligand; 1 µM).
`CCN(CC)c1ccc(C2=NNC(=O)CC2C)cc1[N+](=O)[O-]` (centres unmarked) has a remaining activity of 91% (enzyme activity; inhibitor; 10 µM).
`CN(C(=O)c1ccccc1)c1cc(N(C)c2ccc3c(c2)CCc2ccc(C(=O)NCCN4CCOCC4)cc2C3=O)ccc1F` gave a remaining binding of 93% (cell-free assay; competition with immobilised ligand; 1 µM).
With `Cc1ccc(Nc2nccc(N(C)c3ccc4c(C)n(C)nc4c3)n2)cc1S(N)(=O)=O` the inhibition was 61% (enzyme activity; inhibitor; 0.3 µM).
For `NS(=O)(=O)c1cc(NC(=O)C2(c3ccccc3Cl)CC2)ccc1Oc1cccc(Cl)c1`, the remaining binding was 77% (cell-free assay; competition with immobilised ligand; 1 µM).
With `N#CCCc1ccc2c(c1)-c1[nH]c3ccc([N+](=O)[O-])cc3c1CC(=O)N2` the remaining signal was 78.4% (cell-free assay; 0.5 µM).
With `C[C@H](c1cccc(C#N)c1)n1cc(Cl)cc(C(N)=O)c1=N` the remaining binding was 100% (cell-free assay; competition with immobilised ligand; 1 µM).
The remaining binding of `CN(C)c1nccc(-c2cnc3ncccn23)n1` is reported as 94% (binding; 1 µM).
`CC1=C(C#N)C(c2ccc3c(c2)c(NC(=O)c2ccccc2C)nn3C)C(C#N)=C(C)N1` gave a remaining binding of 76% (cell-free assay; competition with immobilised ligand; 1 µM).
`COc1cc2ncnc(Nc3ccc(Oc4ccccc4)c(C)c3C)c2cc1OC` has an inhibition of -12% (enzyme activity; inhibitor; 1 µM).
For `O=C(Nc1cccnn1)N1CCC(=Cc2cccc(Oc3ccc(C(F)(F)F)cn3)c2)CC1`, the remaining binding was 87% (cell-free assay; competition with immobilised ligand; 1 µM).
`CC(C)(O)[C@H]1CC[C@H](Nc2ccc3ncc(-c4cccc(C(F)(F)F)c4)n3n2)CC1` gave a remaining activity of 103% (enzyme activity; inhibitor; 1 µM).
